Data set [1] concerns the target T1, bone morphogenic protein receptor type 2 (BMPR2) (Homo sapiens, UniProt Q13873).
T1 sequence (Q13873 27-1038): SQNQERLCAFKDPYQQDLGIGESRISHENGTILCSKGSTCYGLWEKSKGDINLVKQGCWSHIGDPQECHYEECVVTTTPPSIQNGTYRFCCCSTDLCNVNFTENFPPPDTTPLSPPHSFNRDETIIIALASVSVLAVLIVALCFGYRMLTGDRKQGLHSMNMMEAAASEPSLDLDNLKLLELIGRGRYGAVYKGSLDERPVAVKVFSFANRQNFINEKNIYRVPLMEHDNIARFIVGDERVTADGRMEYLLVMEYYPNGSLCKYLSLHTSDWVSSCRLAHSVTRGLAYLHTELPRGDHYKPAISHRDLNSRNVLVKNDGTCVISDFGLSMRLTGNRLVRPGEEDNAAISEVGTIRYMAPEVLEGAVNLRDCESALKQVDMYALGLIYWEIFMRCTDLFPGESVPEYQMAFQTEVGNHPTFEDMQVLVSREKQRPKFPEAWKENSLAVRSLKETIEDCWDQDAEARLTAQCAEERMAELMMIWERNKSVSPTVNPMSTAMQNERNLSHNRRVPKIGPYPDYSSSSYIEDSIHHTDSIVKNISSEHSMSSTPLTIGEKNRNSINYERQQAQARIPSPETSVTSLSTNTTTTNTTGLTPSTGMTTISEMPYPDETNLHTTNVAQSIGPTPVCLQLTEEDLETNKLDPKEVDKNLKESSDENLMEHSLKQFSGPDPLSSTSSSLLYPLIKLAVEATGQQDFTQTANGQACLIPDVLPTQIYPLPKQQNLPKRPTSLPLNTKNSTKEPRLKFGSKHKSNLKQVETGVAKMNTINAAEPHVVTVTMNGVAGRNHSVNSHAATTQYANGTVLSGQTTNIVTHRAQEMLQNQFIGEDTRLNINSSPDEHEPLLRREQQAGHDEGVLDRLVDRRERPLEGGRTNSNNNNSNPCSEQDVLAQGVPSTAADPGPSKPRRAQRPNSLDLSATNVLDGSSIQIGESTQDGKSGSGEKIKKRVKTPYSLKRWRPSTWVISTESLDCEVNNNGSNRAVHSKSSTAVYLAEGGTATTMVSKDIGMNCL
In words: KdELECT assay, inhibitor binding constant for BMPR2.

Another data set has as its system Male SD rats. The data set can be described thus: Drug plus three weeks hypoxia. It is filed as in vivo, rat. The settings on record: for Right ventricular systolic pressure (RVSP): 17.8 µg/h Alzet osmotic pump for 14 of 21 days of hypoxia; for RVH compared to the normal control group: 28 days post-hypoxia; for Induction of severe PAH: drug plus hypoxia, rats. The gist of the method:
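Male SD rats got test compound 20 mg/kg SC once or 17.8 μg/h by osmotic minipump, then 3 weeks at FiO2 10% and 14 or 28 days normoxia; untreated normoxic rats as controls. Under isoflurane, RV pressure by sternotomy catheter; RV free wall, IVS, LV weighed. Lungs perfused with 10% formalin, H&E 8 μm sections, lumen/media area ratio, ≥20 arterioles/section. RV Picro-Sirius red staining.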

The target in a further data set is VEGFR2 kinase. The following applies: read-out: IC50 VEGFR2 kinase (reported); cited from earlier work.
Data set [2] in a line: Pharmacokinetic studies in Sprague Dawley rats. It is filed as in vivo. The following applies: rat, plasma.
Another data set relates to MRC5. The data set can be described thus: MRC5 proliferation assay. It is filed as cell-based. The settings on record: Homo sapiens, MRC5, read-out: IC50 MRC5 proliferation.
Data set [3] deals with human umbilical vein endothelial cell (HUVEC). In words: HUVEC proliferation assay. The class given is cell-based. The following applies: read-out: IC50 HUVECs proliferation.
A further data set concerns the target VEGFR2 (Homo sapiens, UniProt P35968). The data set can be described thus: KINOMEscan Profiling against 468 human kinases: VEGFR2. The class given is binding. The settings on record: 10,000 nM.
Setting [4] is: other: via an Alzet pump, 12 mg/kg.

The values that follow come from paper PMC8202272 (Pulmonary Circulation, 2021).

Where only a bound is given, the exact number is not on record here.

VEGFR2, sequence (P35968 20-1356): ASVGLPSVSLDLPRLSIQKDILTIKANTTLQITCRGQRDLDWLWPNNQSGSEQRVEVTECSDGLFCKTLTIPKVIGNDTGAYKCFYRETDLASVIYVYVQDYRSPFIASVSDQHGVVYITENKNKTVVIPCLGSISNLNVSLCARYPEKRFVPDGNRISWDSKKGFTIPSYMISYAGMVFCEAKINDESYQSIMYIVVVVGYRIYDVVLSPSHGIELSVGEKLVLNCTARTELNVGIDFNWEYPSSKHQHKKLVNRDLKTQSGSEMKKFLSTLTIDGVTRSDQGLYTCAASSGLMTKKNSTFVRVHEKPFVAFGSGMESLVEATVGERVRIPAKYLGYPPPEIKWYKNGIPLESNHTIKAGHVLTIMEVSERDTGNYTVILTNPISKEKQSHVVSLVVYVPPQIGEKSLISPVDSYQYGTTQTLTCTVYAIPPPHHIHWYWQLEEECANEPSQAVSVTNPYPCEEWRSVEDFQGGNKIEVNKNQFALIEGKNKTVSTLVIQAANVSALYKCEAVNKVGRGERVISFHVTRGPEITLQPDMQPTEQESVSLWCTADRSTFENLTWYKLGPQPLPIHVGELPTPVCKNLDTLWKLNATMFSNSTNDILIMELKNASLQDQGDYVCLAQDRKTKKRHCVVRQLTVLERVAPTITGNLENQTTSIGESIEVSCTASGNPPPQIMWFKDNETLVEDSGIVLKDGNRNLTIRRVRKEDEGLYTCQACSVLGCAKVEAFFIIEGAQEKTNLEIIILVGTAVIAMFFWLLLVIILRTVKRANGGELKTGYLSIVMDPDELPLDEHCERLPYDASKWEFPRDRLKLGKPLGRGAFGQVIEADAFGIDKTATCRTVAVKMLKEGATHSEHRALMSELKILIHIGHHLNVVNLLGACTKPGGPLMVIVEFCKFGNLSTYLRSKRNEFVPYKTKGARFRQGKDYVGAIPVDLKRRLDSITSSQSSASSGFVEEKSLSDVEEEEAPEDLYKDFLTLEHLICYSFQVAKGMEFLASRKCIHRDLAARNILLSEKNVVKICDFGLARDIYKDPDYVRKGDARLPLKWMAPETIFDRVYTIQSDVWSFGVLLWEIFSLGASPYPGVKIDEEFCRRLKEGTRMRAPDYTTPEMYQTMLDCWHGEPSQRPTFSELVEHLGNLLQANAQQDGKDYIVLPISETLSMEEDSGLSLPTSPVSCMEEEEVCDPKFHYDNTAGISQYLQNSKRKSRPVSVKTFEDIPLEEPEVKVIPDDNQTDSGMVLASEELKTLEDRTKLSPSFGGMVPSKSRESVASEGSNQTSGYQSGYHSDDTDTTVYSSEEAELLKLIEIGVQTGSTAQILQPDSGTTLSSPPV

In data set [1], `COc1cc2nccc(Oc3ccc(NC(=O)C4(C(=O)Nc5ccc(F)cc5)CC4)cc3)c2cc1OC` [Cabozantinib, cabozantinib] yielded a dissociation constant Kd greater than 10000 nM. Also, the “Right ventricular systolic pressure (RVSP)” value in the data set on Male SD rats (14 days after removal from hypoxia, mean ± SEM) worked out at 40.0 ± 3.1 mmHg; in the data set on Male SD rats (28 days after removal from hypoxia, mean ± SEM) it was 27.9 ± 1.9 mmHg. The “RVH by Fulton's Index (RV/(LV + IVS))” value in the data set with Male SD rats (14 days post-hypoxia, Cabo = SC + Alzet groups, mean ± SEM) is recorded as 0.36 ± 0.02. Further, in the data set on Male SD rats, the “RVH compared to the normal control group” value is “no significant difference”. Besides, the “Induction of severe PAH” value with Male SD rats is on record as “did not induce severe PAH”. Moreover, the results for the IC50 (on VEGFR2 kinase; in the data set on MRC5; in data set [3]) were 0.035 nM, 549 nM and 4.9 nM, respectively. Also, the exposure AUC(0-t) in data set [2] (setting [4]) is 16800 ng·h/mL; in data set [2] (sc, 20 mg/kg), 27500 ng·h/mL. Moreover, the Cmax was found to be 238 ± 83 ng/mL in data set [2] (setting [4]) and 1620 ± 103 ng/mL in data set [2] (sc, 20 mg/kg). In addition, the half-life was 43 ± 8 h in data set [2] (setting [4]) and 25.7 ± 10.8 h in data set [2] (sc, 20 mg/kg).
Take `Cc1cc(C)c(/C=C2\C(=O)Nc3ccccc32)[nH]1` [SU5416]: at VEGFR2, the “Activity against VEGFR2 in kinome screen” value is recorded as “potent”. Further, in the data set with Male SD rats, the “RVH compared to the normal control group” value is given as “significantly increased” and the “Induction of severe PAH” value is on record as “induced severe PAH”. Moreover, the “RV fibrosis (Picro-Sirius red, qualitative)” value in the data set on Male SD rats (days 14 and 28 after removal from hypoxia, SU5416H vs CaboH groups) was “increase in RV fibrosis”. Moreover, in data set [2] (sc, 20 mg/kg), the AUC(0-t) was determined as 12.6 ± 2 ng·h/mL, the Cmax is 4.97 ± 2.3 ng/mL and the half-life was 5 ± 4.7 h. Further, the IC50 with MRC5 is 11700 nM. Moreover, in data set [3], the IC50 was found to be 330 nM.
